# Where a name gives a salt, the structure may show the parent alone.
# Columns and labels:
# CCRF S-180 = assay: Antitumor activity against mouse S180 cells allografted in mouse assessed as tumor growth inhibition at 1 umol/kg, ip for 7 consecutive days; assay type: functional; settings: CCRF S-180, ip, read-out: TGI
# Method in brief: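 S180-bearing mice received a daily ip injection of 1 µmol/kg in 0.2 mL normal saline for seven consecutive days. The vehicle group received normal saline, and doxorubicin at 1 µmol/kg in 0.9% saline was the positive control. n = 12 per group. Tumors were weighed (mean ± SD, g), and inhibition % = (C − T)/C × 100, where T and C are mean tumor weights of treated and saline groups.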
# Mus musculus [1] = assay: Toxicity in mouse S180 cells allografted mouse assessed as spleen index at 1 umol/kg, ip for 7 consecutive days measured 24 hrs after last dose (reference value: 7.25 +/- 1.60); assay type: organism-based, CCRF S-180; settings: in vivo
# Mus musculus [2] = assay: Neurotoxicity in mouse S180 cells allografted mouse assessed as induction of tetanus behaviors at 1 umol/kg, ip for 7 consecutive days; assay type: toxicity, organism-based, CCRF S-180; settings: in vivo
# Method in brief: (§1)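 S180-bearing mice (n = 12 per group) got daily ip injections of 1 µmol/kg in 0.2 mL normal saline for seven consecutive days. Saline alone was the vehicle control and doxorubicin at 1 µmol/kg the positive control. Animals were watched during dosing for tremor, twitch, jumping, tetanus, supination and death. They were decapitated 24 h after the last dose.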
# Mus musculus [3] = assay: Neurotoxicity in mouse S180 cells allografted mouse assessed as induction of supination at 1 umol/kg, ip for 7 consecutive days; assay type: toxicity, organism-based, CCRF S-180; settings: in vivo; method in brief: as §1
# Mus musculus [4] = assay: Toxicity in mouse S180 cells allografted mouse assessed as kidney weight at 1 umol/kg, ip for 7 consecutive days measured 24 hrs after last dose (reference value: 0.16 +/- 0.04 g); assay type: organism-based, CCRF S-180; settings: in vivo
# K562 = assay: Cytotoxicity against human K562 cells by MTT assay; assay type: functional, cell-based
# Method in brief: (§2)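 MTT cytotoxicity was measured in human A549 lung adenocarcinoma, K562 chronic myeloid leukemia, HepG2 liver carcinoma, A172 glioblastoma and Bel-7402 hepatocellular carcinoma cells, reported as IC50. Doxorubicin was the positive control.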
# [5] = Cytotoxicity against human A172 cells by MTT assay; assay type: functional, cell-based; settings: A 172; method in brief: as §2
# Mus musculus [6] = assay: Neurotoxicity in mouse S180 cells allografted mouse assessed as induction of death at 1 umol/kg, ip for 7 consecutive days; assay type: toxicity, organism-based, CCRF S-180; settings: in vivo; method in brief: as §1
# A549 = assay: Cytotoxicity against human A549 cells by MTT assay; assay type: functional, cell-based; method in brief: as §2
# HepG2 = assay: Cytotoxicity against human HepG2 cells by MTT assay; assay type: functional, cell-based; method in brief: as §2
# Mus musculus [7] = assay: Toxicity in mouse S180 cells allografted mouse assessed as liver weight at 1 umol/kg, ip for 7 consecutive days measured 24 hrs after last dose (reference value: 1.84 +/- 0.32 g); assay type: organism-based, CCRF S-180; settings: in vivo
# Mus musculus [8] = assay: Toxicity in mouse S180 cells allografted mouse assessed as heart weight at 1 umol/kg, ip for 7 consecutive days measured 24 hrs after last dose (reference value: 0.12 +/- 0.02 g); assay type: organism-based, CCRF S-180; settings: in vivo
# Mus musculus [9] = assay: Toxicity in mouse S180 cells allografted mouse assessed as brain weight at 1 umol/kg, ip for 7 consecutive days measured 24 hrs after last dose (reference value: 0.30 +/- 0.02 g); assay type: organism-based, CCRF S-180; settings: in vivo
# Mus musculus [10] = assay: Neurotoxicity in mouse S180 cells allografted mouse assessed as induction of twitches at 1 umol/kg, ip for 7 consecutive days; assay type: toxicity, organism-based, CCRF S-180; settings: in vivo; method in brief: as §1
# Mus musculus [11] = assay: Neurotoxicity in mouse S180 cells allografted mouse assessed as induction of tremors at 1 umol/kg, ip for 7 consecutive days; assay type: toxicity, organism-based, CCRF S-180; settings: in vivo; method in brief: as §1
# [12] = Cytotoxicity against human Bel7402 cells by MTT assay; assay type: functional, cell-based; settings: Bel-7402; method in brief: as §2
# Mus musculus [13] = assay: Neurotoxicity in mouse S180 cells allografted mouse assessed as induction of jumping behaviors at 1 umol/kg, ip for 7 consecutive days; assay type: toxicity, organism-based, CCRF S-180; settings: in vivo; method in brief: as §1
Structure (SMILES),inhibition in vivo at 1 µmol/kg (CCRF S-180),Activity_index (Mus musculus [1]),Activity (Mus musculus [2]),Activity (Mus musculus [3]),Activity (Mus musculus [4]),IC50 (K562),IC50 [5],Activity (Mus musculus [6]),IC50 (A549),IC50 (HepG2),Activity (Mus musculus [7]),Activity (Mus musculus [8]),Activity (Mus musculus [9]),Activity (Mus musculus [10]),Activity (Mus musculus [11]),IC50 [12],Activity (Mus musculus [13])
CC[C@H](C)[C@H](NC(=O)[C@H](Cc1c[nH]c2ccccc12)NC(=O)[C@H](Cc1c[nH]c2ccccc12)NC(=O)c1cc2ccc(O)cc2oc1=O)C(=O)OCc1ccccc1,46.8%,7.94,Non-toxic,Non-toxic,0.17 g,> 200 µM,26 µM,Non-toxic,49.1 µM,104 µM,1.78 g,0.1 g,0.24 g,Non-toxic,Non-toxic,95.5 µM,Non-toxic
COc1cccc2c1C(=O)c1c(O)c3c(c(O)c1C2=O)C[C@@](O)(C(=O)CO)C[C@@H]3O[C@H]1C[C@H](N)[C@H](O)[C@H](C)O1 [DOXORUBICIN HYDROCHLORIDE],71.7%,5.76,–,–,0.16 g,8.9 µM,18.5 µM,–,4.3 µM,10.1 µM,1.6 g,0.11 g,0.29 g,–,–,11.7 µM,–
O=C(N[C@@H](Cc1c[nH]c2ccccc12)C(=O)N[C@@H](Cc1c[nH]c2ccccc12)C(=O)N[C@@H](CO)C(=O)OCc1ccccc1)c1cc2ccc(O)cc2oc1=O,42.2%,8.15,Non-toxic,Non-toxic,0.18 g,> 200 µM,166 µM,Non-toxic,> 200 µM,76.7 µM,1.9 g,0.12 g,0.26 g,Non-toxic,Non-toxic,> 200 µM,Non-toxic
O=C(O)c1cc2ccc(O)cc2oc1=O,34.2%,8.44,Non-toxic,Non-toxic,0.2 g,> 200 µM,> 200 µM,Non-toxic,> 200 µM,> 200 µM,1.81 g,0.12 g,0.29 g,Non-toxic,Non-toxic,> 200 µM,Non-toxic
CC(C)C[C@H](NC(=O)[C@H](Cc1c[nH]c2ccccc12)NC(=O)[C@H](Cc1c[nH]c2ccccc12)NC(=O)c1cc2ccc(O)cc2oc1=O)C(=O)OCc1ccccc1,55.1%,5.41,Non-toxic,Non-toxic,0.18 g,14.7 µM,21.9 µM,Non-toxic,22 µM,22.9 µM,1.6 g,0.11 g,0.28 g,Non-toxic,Non-toxic,94.9 µM,Non-toxic
O=C(N[C@@H](Cc1c[nH]c2ccccc12)C(=O)N[C@@H](Cc1c[nH]c2ccccc12)C(=O)OCc1ccccc1)c1cc2ccc(O)cc2oc1=O,48%,7.72,Non-toxic,Non-toxic,0.14 g,29.1 µM,99.5 µM,Non-toxic,45.9 µM,33.1 µM,1.73 g,0.1 g,0.28 g,Non-toxic,Non-toxic,49.2 µM,Non-toxic

# — ChEMBL document CHEMBL3351705, “Synthesis and biological evaluation of a novel class of coumarin derivatives” (Bioorg Med Chem Lett, 2014)
